Data on eight compounds can be found in ChEMBL document CHEMBL1139843, “Novel sulfamide analogs of oleoylethanolamide showing in vivo satiety inducing actions and PPARalpha activation” (J Med Chem, 2007).

Calls of active or inactive are those of the source. The calls are words filed in the database; no cut-off is given here.

In assay [1] the target is T1, Peroxisome proliferator-activated receptor alpha (Homo sapiens, UniProt Q07869).
T1 sequence (Q07869 whole entry): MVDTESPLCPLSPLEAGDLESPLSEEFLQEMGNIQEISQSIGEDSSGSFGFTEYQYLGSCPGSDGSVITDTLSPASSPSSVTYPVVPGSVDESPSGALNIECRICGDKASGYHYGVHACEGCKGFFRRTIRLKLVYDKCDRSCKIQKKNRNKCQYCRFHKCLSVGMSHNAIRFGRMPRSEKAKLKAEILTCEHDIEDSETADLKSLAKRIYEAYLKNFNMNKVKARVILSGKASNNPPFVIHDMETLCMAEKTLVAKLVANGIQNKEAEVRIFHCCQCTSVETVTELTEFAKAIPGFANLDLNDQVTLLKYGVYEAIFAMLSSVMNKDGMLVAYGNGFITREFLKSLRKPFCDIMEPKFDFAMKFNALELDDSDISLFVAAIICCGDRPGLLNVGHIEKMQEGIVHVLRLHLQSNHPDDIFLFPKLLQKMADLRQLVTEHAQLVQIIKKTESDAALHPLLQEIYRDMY
Description: Activation of human PPARalpha by GST pull down assay. The procedure, abridged: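 GST or GST-TIF2 Sepharose beads, pre-blocked with 1 µg/µl BSA, incubated with 20 ng in vitro translated [35S]-labeled PPARalpha with or without compound. Unbound translated protein washed off with immunoprecipitation buffer, then bound receptor detected.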

Assay [2] concerns Rattus norvegicus. Description: Reduction in body weight gain in obese Zucker rat at 1 mg/kg, ip after 11 days. It is filed as functional, organism-based. More on the design: dose 1 mg/kg. The procedure, abridged:
(§1)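 Genetically obese Zucker (fa/fa) rats, free-feeding, given 1 mg/kg i.p. daily for 11 days at dark-period onset, in Tween 80/saline. Cumulative relative weight gain (g/kg body weight, from day 1) and food intake compared with vehicle; means ± SEM, n = 3-6, ANOVA.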

The subject of assay [3] is Rattus norvegicus. Description: Reduction in food intake in obese Zucker rat at 1 mg/kg, ip after 11 days. The assay is classed as functional, organism-based. Also noted: dose 1 mg/kg. The procedure, abridged:
as §1

Assay [4] relates to Rattus norvegicus. Description: Reduction in body weight of Wistar rat at 1 mg/kg, ip after 8 days. The assay is classed as functional, organism-based. Also noted: dose 1 mg/kg. The procedure, abridged:
(§2)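 Normal Wistar rats, free-feeding, dosed 1 mg/kg i.p. daily for 8 days at dark-period onset. Compound suspended in Tween 80/saline. Body weight and plasma triglycerides compared with vehicle-treated rats; means ± SEM, n = 3-6, ANOVA.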

Assay [5] relates to Rattus norvegicus. As to the kind of experiment: Reduction in plasma triglycerides in Wistar rat at 1 mg/kg, ip after 8 days. It is filed as functional, organism-based. More on the design: dose 1 mg/kg. The procedure, abridged:
as §2

Assay [6] concerns the target T2, Peroxisome proliferator-activated receptor alpha (Homo sapiens) (UniProt Q07869).
T2 sequence (whole entry): T1 sequence (Q07869 whole entry)
Description: Agonist activity at human PPARalpha expressed in MCF7 cells transfected with co-activator TIF2 by luciferase reporter gene assay at 1 uM. It is filed as functional, cell-based. The procedure, abridged: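 MCF-7 cells grown overnight in phenol red-free DMEM with 5% charcoal-treated FBS. Transfected with DOTAP liposomes carrying human ACO PPRE-luciferase reporter, wild-type hPPARalpha and full-length TIF2. Ligand or DMSO added 4 h after transfection, with medium topped up with charcoal-treated FBS. Cells lysed 16 h later. Luciferase normalized to protein, relative to DMSO-treated cells without overexpression; mean ± SD, n = 3-6.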

For assay [7], the system named is Rattus norvegicus. As to the kind of experiment: Reduction in food intake in Wistar rat at 0.03 to 3 mg/kg, ip.

As to `CCCCCCCCCCCCCCCCNS(=O)(=O)NCCC`, the EC50 (in general, the midpoint of the concentration-response curve) in assay [1] was determined as 21 µM.
For `CCCCCCCCCCCCCCCCCCNS(=O)(=O)NCCC`, the result in assay [2], in assay [3], in assay [4], in assay [5] and in assay [6] was Active. For the same compound, the EC50 in assay [1] stood at 0.1 µM.
As to `CCCCCCCC/C=C\CCCCCCCC(=O)NCCO` [OLEOYLETHANOLAMIDE], in assay [6], the outcome was Active. Moreover, the EC50 in assay [1] came to 0.11 µM.
`CCCCCCCCCCCCCCCCNS(N)(=O)=O` showed an EC50 in assay [1] above 10000 µM.
On the same count and under the same terms, the figure for `CCCCCCCC/C=C\CCCCCCCCNS(=O)(=O)NCCC` is 11 µM; for `CCCCCCCC/C=C\CCCCCCCCNS(N)(=O)=O` it is 0.524 µM.
In the case of `Cc1cccc(Nc2cc(Cl)nc(SCC(=O)O)n2)c1C`, the result in assay [6] was Active.
As for `CCCCCCCCCCCCCCCCCCNS(N)(=O)=O`, in assay [7], the outcome was Active. Moreover, the outcome in assay [6] was inactive. In assay [1], this compound gave an EC50 above 10000 µM.
